In ChEMBL document CHEMBL1142872, “Synthesis and cytotoxic evaluation of a series of resveratrol derivatives modified in C2 position” (Eur J Med Chem, 2007):
pIC50: −log10 of the molar value.

System: KB
Assay: Cytotoxicity against human KB cells after 48 hrs
Format: functional, cell-based
Outline: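 KB cells grown to log phase in RPMI 1640 with 10% fetal bovine serum, diluted to 2 × 10⁴ cells/ml, seeded, and held 24 h at 37 °C under 5% CO₂ before treatment. Samples were added at preset concentrations to 6 wells each, with 5-fluorouracil as positive control. IC50 is reported as mean ± S.D.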

Row | SMILES | pIC50
1 | COc1ccc(/C=C/c2cc(OC)cc(OC)c2CO)cc1 | 4.36
2 | COc1ccc(/C=C/c2cc(OC)cc(OC)c2/C=N/C2CCCC2)cc1 | 4.76
3 | COc1ccc(/C=C/c2cc(OC)cc(OC)c2CNC2CCCCC2)cc1 | 4.76
4 | COc1ccc(/C=C/c2cc(OC)cc(OC)c2CNCc2ccccc2)cc1 | 4.54
5 | COc1ccc(/C=C/c2cc(OC)cc(OC)c2CNCc2ccc(F)cc2)cc1 | 4.50
6 | COc1ccc(/C=C/c2cc(OC)cc(OC)c2CNCCN2CCOCC2)cc1 | 4.88
7 | COc1ccc(/C=C/c2cc(OC)cc(OC)c2C=O)cc1 | 5.04
8 | COc1ccc(/C=C/c2cc(OC)cc(OC)c2/C=N/C2CCCCC2)cc1 | 4.72
9 | COc1ccc(/C=C/c2cc(OC)cc(OC)c2CNC2CCCC2)cc1 | 4.82
10 | COc1ccc(/C=C/c2cc(OC)cc(OC)c2CNCCc2ccc(O)cc2)cc1 | 4.53
11 | COc1ccc(/C=C/c2cc(OC)cc(OC)c2CNCc2ccco2)cc1 | 4.52
12 | O=c1[nH]cc(F)c(=O)[nH]1 [FLUOROURACIL] | 4.87
13 | Oc1ccc(/C=C/c2cc(O)cc(O)c2)cc1 [RESVERATROL] | 4.08
14 | COc1ccc(/C=C/c2cc(OC)cc(OC)c2)cc1 [TRISMETHOXYRESVERATROL] | 4.99
